Measured values: ChEMBL document CHEMBL3769381 (J Med Chem, 2016)
Activity calls are given as the source filed them. The calls are words filed in the database; no cut-off is given here.

How the values were obtained:
[1] = molecular target: T1, Adenosine receptor A1 (Homo sapiens) (UniProt P30542)
T1 sequence (whole entry): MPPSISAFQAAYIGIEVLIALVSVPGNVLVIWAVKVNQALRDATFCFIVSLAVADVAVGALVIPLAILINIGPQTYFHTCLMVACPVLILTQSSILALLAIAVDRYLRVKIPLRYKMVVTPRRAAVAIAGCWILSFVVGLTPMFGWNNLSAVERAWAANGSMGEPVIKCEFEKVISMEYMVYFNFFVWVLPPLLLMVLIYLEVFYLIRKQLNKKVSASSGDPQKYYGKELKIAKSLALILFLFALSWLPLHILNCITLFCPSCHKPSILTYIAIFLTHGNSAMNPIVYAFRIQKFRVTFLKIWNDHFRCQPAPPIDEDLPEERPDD

Adenosine receptor A1 [2] = molecular target: T2, Adenosine receptor A1 (Homo sapiens, UniProt P30542); assay: Agonist activity at human Adenosine A1 receptor expressed in yeast cells coexpressed with chimeric GPA1/Galphai1 after 16 hrs by beta galactosidase reporter gene assay; type: cell-based
T2 sequence (P30542 whole entry): T1 sequence (whole entry)

[3] = molecular target: T3, Adenosine receptor A2b (Homo sapiens) (UniProt P29275); assay: Agonist activity at human Adenosine A2B receptor expressed in yeast cells coexpressed with chimeric GPA1/Galphas after 16 hrs by beta-galactosidase reporter gene assay relative to NECA; type: cell-based
T3 sequence (whole entry): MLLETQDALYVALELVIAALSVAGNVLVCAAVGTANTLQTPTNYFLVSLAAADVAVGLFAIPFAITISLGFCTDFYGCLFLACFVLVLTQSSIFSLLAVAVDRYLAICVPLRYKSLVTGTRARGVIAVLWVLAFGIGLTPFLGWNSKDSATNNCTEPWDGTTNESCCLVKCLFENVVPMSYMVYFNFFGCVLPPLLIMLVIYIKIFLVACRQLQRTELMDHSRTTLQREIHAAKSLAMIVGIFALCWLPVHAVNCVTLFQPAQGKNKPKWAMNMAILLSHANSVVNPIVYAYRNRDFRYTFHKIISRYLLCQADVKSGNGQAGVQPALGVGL
How it was run: (§1)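 Yeast (Δfar1, FUS1-lacZ) express A2BR from the GAPDH promoter alongside Gpa1p/Gαs chimera. The OD600 is 0.02 and compound is added in 1% v/v DMSO for 16 h at 30°C. β-Galactosidase is read with ONPG at OD430, normalised as (OD430−OD620)/OD620. […] Three-parameter logistic fit gives EC50 and Emax. Data are from 5-8 independent experiments.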

Adenosine receptor A2a [4] = molecular target: T4, Adenosine receptor A2a (Homo sapiens, UniProt P29274); assay: Agonist activity at human Adenosine A2A receptor expressed in yeast cells coexpressed with chimeric GPA1/Galphas after 16 hrs by beta-galactosidase reporter gene assay; type: cell-based
[5] = molecular target: T5, Adenosine receptor A3 (Homo sapiens) (UniProt P0DMS8); assay: Agonist activity at human Adenosine A3 receptor transfected in CHO-K1 cells assessed as inhibition of forskolin-stimulated cAMP production after 30 mins by multimode microplate reader analysis relative to total forskolin; type: functional, cell-based; parameters: concentration or dose not given beside the values
T5 sequence (whole entry): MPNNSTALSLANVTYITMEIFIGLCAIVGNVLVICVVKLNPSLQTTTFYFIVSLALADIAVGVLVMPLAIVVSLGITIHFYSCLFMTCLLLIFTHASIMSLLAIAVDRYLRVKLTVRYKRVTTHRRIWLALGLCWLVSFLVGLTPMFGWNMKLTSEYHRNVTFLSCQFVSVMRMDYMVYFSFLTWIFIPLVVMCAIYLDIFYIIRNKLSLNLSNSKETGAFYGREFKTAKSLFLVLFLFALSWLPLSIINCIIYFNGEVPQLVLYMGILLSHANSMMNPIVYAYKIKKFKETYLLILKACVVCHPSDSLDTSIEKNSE
How it was run: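 CHO-K1 cells are transiently transfected with receptor (2 µg DNA, FuGene 6) and harvested at 48 h. Cells are resuspended in PBS with 0.1% BSA and 25 µM rolipram, at 2500 cells/well. They are co-incubated with 10 µM forskolin and ligand (10 pM to 1 µM) for 30 min at room temperature. cAMP is measured by LANCE kit. Data are expressed as % of the 10 µM forskolin response.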

Adenosine receptor A2b = molecular target: T6, Adenosine receptor A2b (Homo sapiens, UniProt P29275); assay: Agonist activity at human Adenosine A2B receptor expressed in yeast cells coexpressed with chimeric GPA1/Galphas after 16 hrs by beta-galactosidase reporter gene assay; type: cell-based
T6 sequence (P29275 whole entry): T3 sequence (whole entry)
How it was run: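 Yeast (Δfar1, FUS1-lacZ) express A2BR from the GAPDH promoter alongside Gpa1p/Gαs chimera. The OD600 is 0.02 and compound is added in 1% v/v DMSO for 16 h at 30°C. β-Galactosidase is read with ONPG at OD430, normalised as (OD430−OD620)/OD620. Three-parameter logistic fit gives EC50 and Emax. Data are from 5-8 independent experiments.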

[6] = molecular target: T1, Adenosine receptor A1 (Homo sapiens); remark: listed apart in the source
Adenosine receptor A2a [7] = molecular target: T4, Adenosine receptor A2a
[8] = molecular target: T3, Adenosine receptor A2b (Homo sapiens); assay: Binding affinity to human Adenosine A2B receptor expressed in yeast cells coexpressed with GPA1/Galphas; type: cell-based
How it was run: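 pKA is derived by non-linear regression of the operational model of agonism applied to 16 h yeast FUS1-lacZ concentration-response data, with A2BR coupled to the GPA1/Gαs chimera.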

Adenosine receptor A2a [9] = molecular target: T4, Adenosine receptor A2a; remark: listed apart in the source
[10] = molecular target: T3, Adenosine receptor A2b (Homo sapiens)
Adenosine receptor A1 [11] = molecular target: T2, Adenosine receptor A1; assay: Agonist activity at human Adenosine A1 receptor transfected in CHO-K1 cells assessed as inhibition of forskolin-stimulated cAMP production after 30 mins by multimode microplate reader analysis; type: functional, cell-based
Adenosine receptor A3 = molecular target: T7, Adenosine receptor A3 (Homo sapiens, UniProt P0DMS8); assay: Agonist activity at human Adenosine A3 receptor transfected in CHO-K1 cells assessed as inhibition of forskolin-stimulated cAMP production after 30 mins by multimode microplate reader analysis; type: functional, cell-based
T7 sequence (P0DMS8 whole entry): T5 sequence (whole entry)
How it was run: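 CHO-K1 cells are transiently transfected with receptor (2 µg DNA, FuGene 6) and harvested at 48 h. They are co-incubated with 10 µM forskolin and ligand (10 pM to 1 µM) for 30 min at room temperature. cAMP is measured by LANCE kit. Data are expressed as % of the 10 µM forskolin response.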

Adenosine receptor A1 [12] = molecular target: T2, Adenosine receptor A1; assay: Competitive antagonist activity at human Adenosine A1 receptor expressed in yeast cells after 16 hrs by LacZ reporter gene assay; type: cell-based; conditions: read-out: pA2 (converted)
[13] = molecular target: T3, Adenosine receptor A2b (Homo sapiens); assay: Agonist activity at human Adenosine A2B receptor expressed in yeast cells coexpressed with chimeric GPA1/Galphas at 100 µM after 16 hrs by beta-galactosidase reporter gene assay; type: cell-based
How it was run: as §1

[14] = molecular target: T1, Adenosine receptor A1 (Homo sapiens); assay: Agonist activity at human Adenosine A1 receptor expressed in yeast cells coexpressed with chimeric GPA1/Galphai1 at 100 uM after 16 hrs by beta galactosidase reporter gene assay; type: cell-based
How it was run: (§2)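 Human receptor expressed from GAPDH promoter (p426-GPD) in Δfar1 FUS1-lacZ yeast with Gpa1p(1-467) carrying the 5 C-terminal Gα residues. Cells are grown overnight in SD-URA at 30°C, diluted 1:10 and grown 8 h. They are set to OD600 0.02 and given compound at 1% v/v DMSO for 16 h at 30°C. A2A strain is grown in SD-URA-HIS, with 5 mM 3-amino-triazole in treatment media. Read-out: ONPG, (OD430−OD620)/OD620.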

Adenosine receptor A2a [15] = molecular target: T4, Adenosine receptor A2a; assay: Agonist activity at human Adenosine A2A receptor expressed in yeast cells coexpressed with chimeric GPA1/Galphas at 100 uM after 16 hrs by beta-galactosidase reporter gene assay; type: cell-based
How it was run: as §2

Adenosine receptor A1 [16] = molecular target: T2, Adenosine receptor A1; assay: Displacement of [3H]CPX from human Adenosine A1 receptor expressed in DDT1MF-2 cells; type: cell-based
Adenosine receptor A1 [17] = molecular target: T2, Adenosine receptor A1; assay: Displacement of [3H]CPX from human Adenosine A1 receptor expressed in CHO cells; type: cell-based

T4 sequence (P29274 whole entry): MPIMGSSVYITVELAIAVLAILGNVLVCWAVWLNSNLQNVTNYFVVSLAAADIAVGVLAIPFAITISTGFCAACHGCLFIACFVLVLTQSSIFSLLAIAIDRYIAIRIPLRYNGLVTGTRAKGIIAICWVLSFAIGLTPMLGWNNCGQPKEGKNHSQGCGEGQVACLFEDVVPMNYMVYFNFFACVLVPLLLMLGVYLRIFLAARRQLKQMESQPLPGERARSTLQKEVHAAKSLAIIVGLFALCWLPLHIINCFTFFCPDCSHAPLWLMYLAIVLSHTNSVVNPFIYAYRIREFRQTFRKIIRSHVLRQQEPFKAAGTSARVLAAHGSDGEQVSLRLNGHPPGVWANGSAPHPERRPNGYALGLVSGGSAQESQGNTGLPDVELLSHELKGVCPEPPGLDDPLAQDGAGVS

Row | SMILES | log(activity) [1] | EC50 (Adenosine receptor A1 [2]) [nM] | Emax [3] [%] | EC50 (Adenosine receptor A2a [4]) [nM] | Activity [5] [%] | EC50 (Adenosine receptor A2b) [nM] | pKA [6] | pKA (Adenosine receptor A2a [7]) | pKA [8] | log(activity) (Adenosine receptor A2a [9]) | log(activity) [10] | IC50 (Adenosine receptor A1 [11]) [nM] | IC50 (Adenosine receptor A3) [nM] | Kb (Adenosine receptor A1 [12]) [nM] | Activity [13] | Activity [14] | Activity (Adenosine receptor A2a [15]) | Ki (Adenosine receptor A1 [16]) [nM] | Ki (Adenosine receptor A1 [17]) [nM]
1 | CCNC(=O)[C@H]1O[C@@H](n2cnc3c(N[C@@H]4CCC[C@H]4O)ncnc32)[C@H](O)[C@@H]1O | 1.6 | 316 | 49.2 | 5750 | -37.9 | 331000 | 4.8 | 4.6 | 4.2 | 0.3 | -0.2 | 6.17 | 2.29 | – | – | – | – | – | –
2 | O[C@@H]1[C@H](O)[C@@H](CSc2ccccc2F)O[C@H]1n1cnc2c(N[C@@H]3CCC[C@H]3OCc3ccccc3)ncnc21 | – | – | – | – | – | – | inactive | inactive | inactive | – | – | – | – | 398 | inactive | inactive | inactive | – | –
3 | O[C@@H]1[C@H](O)[C@@H](CSc2ccccc2F)O[C@H]1n1cnc2c(N[C@@H]3CCC[C@H]3O)ncnc21 [GS-9667] | – | – | – | – | – | – | inactive | inactive | inactive | – | – | – | – | 5010 | inactive | inactive | inactive | 113 | 1100
